In the M2OR odorant receptor database:
Numbering of substitutions follows the chain as printed.

Columns and labels:
Details in all cases: stereoisomer not certain
[1] = biological target: T1, OR4S2 (Homo sapiens) (UniProt Q8NH73)
T1 sequence (whole entry): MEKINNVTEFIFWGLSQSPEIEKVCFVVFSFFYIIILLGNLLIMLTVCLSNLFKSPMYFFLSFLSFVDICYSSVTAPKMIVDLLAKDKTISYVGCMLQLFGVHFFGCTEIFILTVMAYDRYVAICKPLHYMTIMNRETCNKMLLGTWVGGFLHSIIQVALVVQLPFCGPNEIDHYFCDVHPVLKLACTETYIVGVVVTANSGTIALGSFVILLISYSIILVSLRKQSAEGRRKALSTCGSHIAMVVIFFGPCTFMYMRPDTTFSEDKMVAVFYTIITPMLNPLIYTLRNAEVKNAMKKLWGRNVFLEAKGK
Method in brief: (§1)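 Values were gathered from published papers (main text and supplementary material), with extra details requested from the original authors when needed, and checked for typos and inconsistencies. Each receptor–molecule pair is called responsive (active) if the original authors judged the measured signal statistically different from baseline, and non-responsive (inactive) otherwise. Assay methods varied by source, often transient mammalian cell-line luciferase assays. Recorded details include cell line, G-protein, co-transfected protein and tags.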

[2] = biological target: T2, OR4X1 (Homo sapiens) (UniProt Q8NH49)
T2 sequence (whole entry): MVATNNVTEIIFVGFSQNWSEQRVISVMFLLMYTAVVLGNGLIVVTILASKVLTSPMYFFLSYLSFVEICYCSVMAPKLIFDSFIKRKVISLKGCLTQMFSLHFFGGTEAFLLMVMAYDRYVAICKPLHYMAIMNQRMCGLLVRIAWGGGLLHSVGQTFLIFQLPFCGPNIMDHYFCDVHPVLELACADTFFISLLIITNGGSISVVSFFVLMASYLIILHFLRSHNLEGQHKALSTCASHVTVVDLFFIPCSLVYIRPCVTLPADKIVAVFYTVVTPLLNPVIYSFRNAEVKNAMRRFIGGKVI
Method in brief: as §1

[3] = biological target: T3, OR4X2 (Homo sapiens) (UniProt Q8NGF9)
T3 sequence (whole entry): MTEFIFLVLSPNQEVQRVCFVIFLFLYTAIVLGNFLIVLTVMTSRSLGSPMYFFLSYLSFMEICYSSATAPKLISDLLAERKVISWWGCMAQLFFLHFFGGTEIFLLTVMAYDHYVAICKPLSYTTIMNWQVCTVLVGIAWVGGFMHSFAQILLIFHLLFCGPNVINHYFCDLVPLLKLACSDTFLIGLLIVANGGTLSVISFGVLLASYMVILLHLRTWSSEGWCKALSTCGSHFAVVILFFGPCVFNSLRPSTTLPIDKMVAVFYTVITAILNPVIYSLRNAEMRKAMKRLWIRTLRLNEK
Method in brief: as §1

[4] = biological target: T4, OR51A2 (Homo sapiens) (UniProt Q8NGJ7)
T4 sequence (whole entry): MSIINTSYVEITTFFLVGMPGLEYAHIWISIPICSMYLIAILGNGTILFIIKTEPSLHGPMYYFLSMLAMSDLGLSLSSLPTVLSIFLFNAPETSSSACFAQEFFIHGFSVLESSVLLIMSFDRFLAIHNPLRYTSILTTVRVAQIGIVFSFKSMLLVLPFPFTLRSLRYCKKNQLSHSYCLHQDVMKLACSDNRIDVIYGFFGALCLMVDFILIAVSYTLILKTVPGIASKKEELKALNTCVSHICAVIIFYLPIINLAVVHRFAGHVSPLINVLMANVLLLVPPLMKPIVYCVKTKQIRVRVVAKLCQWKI
Method in brief: as §1

[5] = biological target: T5, OR51A4 (Homo sapiens) (UniProt Q8NGJ6)
T5 sequence (whole entry): T4 sequence (whole entry) with G59E, T94I, S97N, S167N, P227L, E235Q, G267R, M288T, K289N, W311R
Method in brief: as §1

[6] = biological target: T6, OR51A7 (Homo sapiens) (UniProt Q8NH64)
T6 sequence (whole entry): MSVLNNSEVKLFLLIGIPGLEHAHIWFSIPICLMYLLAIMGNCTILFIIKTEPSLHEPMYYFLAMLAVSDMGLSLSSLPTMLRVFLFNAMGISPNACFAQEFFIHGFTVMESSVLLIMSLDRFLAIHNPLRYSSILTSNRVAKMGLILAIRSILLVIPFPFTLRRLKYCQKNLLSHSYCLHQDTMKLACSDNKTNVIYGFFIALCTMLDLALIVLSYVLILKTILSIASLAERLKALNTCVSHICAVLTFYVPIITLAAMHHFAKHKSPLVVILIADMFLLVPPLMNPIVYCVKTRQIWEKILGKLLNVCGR
Method in brief: as §1

[7] = biological target: T7, OR51B2 (Homo sapiens) (UniProt Q9Y5P1)
T7 sequence (whole entry): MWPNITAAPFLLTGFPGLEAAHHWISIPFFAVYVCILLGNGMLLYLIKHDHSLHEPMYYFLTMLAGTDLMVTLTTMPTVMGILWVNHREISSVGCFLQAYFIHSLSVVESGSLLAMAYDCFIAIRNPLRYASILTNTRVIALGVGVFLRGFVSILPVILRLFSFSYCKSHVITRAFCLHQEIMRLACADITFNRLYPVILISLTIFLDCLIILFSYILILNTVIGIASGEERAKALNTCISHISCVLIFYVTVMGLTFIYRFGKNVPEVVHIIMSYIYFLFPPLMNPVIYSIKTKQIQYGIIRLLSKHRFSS
Method in brief: as §1

[8] = biological target: T8, OR51B4 (Homo sapiens) (UniProt Q9Y5P0)
T8 sequence (whole entry): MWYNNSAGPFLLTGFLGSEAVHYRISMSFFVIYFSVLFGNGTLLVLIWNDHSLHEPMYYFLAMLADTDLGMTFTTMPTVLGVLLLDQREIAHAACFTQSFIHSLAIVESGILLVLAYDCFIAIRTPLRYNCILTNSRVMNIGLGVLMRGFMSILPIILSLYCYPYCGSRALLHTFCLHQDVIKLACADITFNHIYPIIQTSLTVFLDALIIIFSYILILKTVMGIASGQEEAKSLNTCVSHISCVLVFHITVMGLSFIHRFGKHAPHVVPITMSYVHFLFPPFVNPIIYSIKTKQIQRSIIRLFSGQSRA
Method in brief: as §1

[9] = biological target: T9, OR51B5 (Homo sapiens) (UniProt Q9H339)
T9 sequence (whole entry): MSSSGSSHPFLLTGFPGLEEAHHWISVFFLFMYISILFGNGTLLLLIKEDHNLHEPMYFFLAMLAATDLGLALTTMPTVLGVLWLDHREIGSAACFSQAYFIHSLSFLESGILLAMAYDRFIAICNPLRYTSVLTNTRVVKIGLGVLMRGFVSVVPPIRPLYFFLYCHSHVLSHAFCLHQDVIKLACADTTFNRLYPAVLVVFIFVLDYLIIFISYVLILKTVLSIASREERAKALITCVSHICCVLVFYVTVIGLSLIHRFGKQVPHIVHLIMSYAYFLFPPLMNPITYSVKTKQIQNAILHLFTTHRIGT
Method in brief: as §1

[10] = biological target: T10, OR51B6 (Homo sapiens) (UniProt Q9H340)
T10 sequence (whole entry): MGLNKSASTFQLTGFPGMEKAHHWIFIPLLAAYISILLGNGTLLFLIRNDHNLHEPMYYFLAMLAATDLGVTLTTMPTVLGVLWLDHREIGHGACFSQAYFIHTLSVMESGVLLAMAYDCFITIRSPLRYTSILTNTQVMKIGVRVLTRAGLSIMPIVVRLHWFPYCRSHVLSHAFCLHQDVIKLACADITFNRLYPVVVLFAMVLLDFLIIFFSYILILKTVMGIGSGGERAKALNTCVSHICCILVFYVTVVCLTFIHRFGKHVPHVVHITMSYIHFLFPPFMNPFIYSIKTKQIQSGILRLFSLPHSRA
Method in brief: as §1

[11] = biological target: T11, OR51D1 (Homo sapiens) (UniProt Q8NGF3)
T11 sequence (whole entry): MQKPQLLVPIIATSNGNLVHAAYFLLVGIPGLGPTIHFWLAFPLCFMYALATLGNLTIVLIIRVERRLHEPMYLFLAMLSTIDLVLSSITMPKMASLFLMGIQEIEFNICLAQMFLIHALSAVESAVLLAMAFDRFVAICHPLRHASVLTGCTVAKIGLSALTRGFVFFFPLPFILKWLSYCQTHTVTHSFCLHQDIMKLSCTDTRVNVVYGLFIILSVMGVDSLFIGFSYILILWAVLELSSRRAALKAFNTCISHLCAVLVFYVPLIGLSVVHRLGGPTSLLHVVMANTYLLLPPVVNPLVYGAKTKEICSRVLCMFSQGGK
Method in brief: as §1

[12] = biological target: T12, OR51E1 (Homo sapiens) (UniProt Q8TCB6)
T12 sequence (whole entry): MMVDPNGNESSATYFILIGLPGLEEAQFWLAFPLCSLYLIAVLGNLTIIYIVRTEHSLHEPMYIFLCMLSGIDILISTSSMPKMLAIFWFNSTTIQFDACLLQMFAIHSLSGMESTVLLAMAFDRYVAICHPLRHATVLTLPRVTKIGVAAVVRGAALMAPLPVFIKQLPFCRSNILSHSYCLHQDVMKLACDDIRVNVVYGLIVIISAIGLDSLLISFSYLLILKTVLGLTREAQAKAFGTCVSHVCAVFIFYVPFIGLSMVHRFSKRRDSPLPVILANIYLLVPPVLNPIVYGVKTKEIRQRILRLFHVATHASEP
Method in brief: as §1

[13] = biological target: T13, OR51E2 (Homo sapiens) (UniProt Q9H255)
T13 sequence (whole entry): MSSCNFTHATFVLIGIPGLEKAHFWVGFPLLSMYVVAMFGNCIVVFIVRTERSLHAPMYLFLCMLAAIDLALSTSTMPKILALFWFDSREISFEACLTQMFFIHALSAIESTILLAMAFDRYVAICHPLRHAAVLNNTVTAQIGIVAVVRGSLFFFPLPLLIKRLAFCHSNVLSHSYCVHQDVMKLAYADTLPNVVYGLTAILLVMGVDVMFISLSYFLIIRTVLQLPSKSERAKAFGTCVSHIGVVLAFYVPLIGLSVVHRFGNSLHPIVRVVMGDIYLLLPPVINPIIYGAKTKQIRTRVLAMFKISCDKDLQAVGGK
Method in brief: as §1

[14] = biological target: T14, OR51F2 (Homo sapiens) (UniProt Q8NH61)
T14 sequence (whole entry): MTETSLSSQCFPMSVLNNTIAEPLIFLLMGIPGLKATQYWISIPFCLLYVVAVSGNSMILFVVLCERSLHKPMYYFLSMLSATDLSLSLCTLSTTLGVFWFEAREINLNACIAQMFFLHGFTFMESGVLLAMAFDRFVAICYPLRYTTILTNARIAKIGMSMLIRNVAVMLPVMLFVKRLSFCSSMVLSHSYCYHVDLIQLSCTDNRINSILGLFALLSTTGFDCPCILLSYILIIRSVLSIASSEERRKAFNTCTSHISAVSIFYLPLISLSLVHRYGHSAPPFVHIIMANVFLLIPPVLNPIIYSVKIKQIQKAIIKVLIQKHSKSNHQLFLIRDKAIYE
Method in brief: as §1

[15] = biological target: T15, OR51G1 (Homo sapiens) (UniProt Q8NGK1)
T15 sequence (whole entry): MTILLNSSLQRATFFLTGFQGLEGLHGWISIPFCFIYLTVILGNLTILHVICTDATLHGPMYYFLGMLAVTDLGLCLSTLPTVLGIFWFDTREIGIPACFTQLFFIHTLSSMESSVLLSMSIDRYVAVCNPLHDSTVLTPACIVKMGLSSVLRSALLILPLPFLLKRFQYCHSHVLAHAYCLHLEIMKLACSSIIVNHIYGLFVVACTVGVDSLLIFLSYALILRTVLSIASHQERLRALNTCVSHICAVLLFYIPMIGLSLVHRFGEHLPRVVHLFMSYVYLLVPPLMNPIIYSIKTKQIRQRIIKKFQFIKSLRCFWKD
Method in brief: as §1

[16] = biological target: T16, OR51G2 (Homo sapiens) (UniProt Q8NGK0)
T16 sequence (whole entry): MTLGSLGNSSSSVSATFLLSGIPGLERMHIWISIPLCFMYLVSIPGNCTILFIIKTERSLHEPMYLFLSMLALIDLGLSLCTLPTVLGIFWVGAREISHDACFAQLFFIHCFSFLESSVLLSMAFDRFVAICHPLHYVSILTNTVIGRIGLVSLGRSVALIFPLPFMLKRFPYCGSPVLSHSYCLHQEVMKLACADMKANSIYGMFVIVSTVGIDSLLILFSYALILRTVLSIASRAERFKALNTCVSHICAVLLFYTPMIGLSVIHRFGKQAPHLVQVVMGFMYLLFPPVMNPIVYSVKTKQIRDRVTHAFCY
Method in brief: as §1

[17] = biological target: T17, OR51I1 (Homo sapiens) (UniProt Q9H343)
T17 sequence (whole entry): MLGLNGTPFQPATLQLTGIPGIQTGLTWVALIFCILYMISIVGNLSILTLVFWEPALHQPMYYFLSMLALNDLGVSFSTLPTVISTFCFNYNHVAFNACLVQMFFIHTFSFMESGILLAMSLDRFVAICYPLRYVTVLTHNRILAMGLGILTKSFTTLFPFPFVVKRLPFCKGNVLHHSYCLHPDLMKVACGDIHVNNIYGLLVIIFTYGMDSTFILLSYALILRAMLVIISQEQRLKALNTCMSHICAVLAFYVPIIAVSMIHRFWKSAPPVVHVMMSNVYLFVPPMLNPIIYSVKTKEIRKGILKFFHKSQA
Method in brief: as §1

Measured: odorant receptor agonist call

CCC1OC(C)=C(O)C1=O (configuration not stated)
inactive: [1] | [2] | [3] | [4] | [5] | [6] | [7] | [8] | [9] | [10] | [11] | [12] | [13] | [14] | [15] | [16] | [17]
